Measured values taken from ChEMBL document CHEMBL4354806, “Discovery of an Orally Bioavailable Pan αv Integrin Inhibitor for Idiopathic Pulmonary Fibrosis” (J Med Chem, 2019).

Key:
Integrin alpha-V/beta-6 = Integrin alpha-V/beta-6 (Homo sapiens, UniProt P06756+P18564); test: Inhibition of recombinant human integrin alphaV (31 to 992 residues) beta6 (22 to 707 residues) expressed in CHO cells preincubated for 15 mins followed by Cy3B-RGD probe addition and measured after 2 hrs by fluorescence polarization assay
Procedure, shortened: (§1)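 Soluble purified human integrins from CHO cells, with 1 nM Cy3B-RGD probe, in 25 mM HEPES, 150 mM NaCl, 1 mM CHAPS, pH 7.4, at 20-22 °C. Final protein and cation: αvβ3 1 nM with 0.4 mM MgCl₂; αvβ5 4 nM with 0.1 mM MnCl₂; αvβ6 8 nM with MgCl₂; αvβ8 8 nM with MnCl₂. Read-out was polarization. pIC50 is mean ± SEM over test occasions.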

Integrin alpha-V/beta-3 = Integrin alpha-V/beta-3 (Homo sapiens, UniProt P05106+P06756); test: Inhibition of recombinant human integrin alphaV (31 to 992 residues) beta3 (27 to 718 residues) expressed in CHO cells preincubated for 15 mins followed by Cy3B-RGD probe addition and measured after 2 hrs by fluorescence polarization assay; procedure, shortened: as §1
[1] = Inhibition of recombinant human integrin alphaV (31 to 992 residues) beta5 (24 to 719 residues) expressed in CHO cells preincubated for 15 mins followed by Cy3B-RGD probe addition and measured after 2 hrs by fluorescence polarization assay; procedure, shortened: as §1
[2] = Inhibition of recombinant human integrin alphaV (31 to 992 residues) beta8 (43 to 684 residues) expressed in CHO cells preincubated for 15 mins followed by Cy3B-RGD probe addition and measured after 2 hrs by fluorescence polarization assay; procedure, shortened: as §1
[3] = Clearance in CD rat at 1 mg/kg, iv and 1 mg/kg, po measured up to 24 hrs by LC-MS/MS analysis; format: ADME, organism-based; conditions: in vivo
Procedure, shortened: (§2)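 Two male CD rats per arm. IV: 1 mg/kg bolus via femoral vein in DMSO:PEG200:water (5:45:50). PO: 1 mg/kg by gavage in 0.5% methyl cellulose/0.2% Tween 80. Blood was taken by tail-vein cannula to 7 h and by venipuncture to 24 h. Plasma was extracted with acetonitrile plus internal standard, and drug measured by LC-MS/MS.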

[4] = Volume of distribution at steady state in CD rat at 1 mg/kg, iv and 1 mg/kg, po measured up to 24 hrs by LC-MS/MS analysis; format: ADME, organism-based; conditions: in vivo, read-out: Vdss; procedure, shortened: as §2
[5] = Half life in CD rat at 1 mg/kg, iv and 1 mg/kg, po measured up to 24 hrs by LC-MS/MS analysis; format: ADME, organism-based; conditions: in vivo; procedure, shortened: as §2
[6] = Oral bioavailability in CD rat at 1 mg/kg administered via gavage up to 24 hrs by LC-MS/MS analysis; format: ADME, organism-based; conditions: in vivo; procedure, shortened: as §2
[7] = Permeability of the compound in pH 7.4 phosphate buffer measured after 3 hrs by artificial membrane permeability assay based LC-MS analysis; format: ADME; conditions: PAMPA, read-out: permeability
Procedure, shortened: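 Bilayer of 1.8% egg phosphatidylcholine and 1% cholesterol in n-decane on filter inserts. Phosphate buffer was 50 mM Na₂HPO₄ with 0.5% hydroxypropyl-β-cyclodextrin, pH 7.4. Compound was added to the donor (bottom) well and incubated 3 h at room temperature. Donor and acceptor concentrations were measured by liquid chromatography.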

| Structure (SMILES) | IC50 (Integrin alpha-V/beta-6) | IC50 (Integrin alpha-V/beta-3) | pIC50 [1] | pIC50 [2] | clearance [3] | Vd [4] | half-life [5] | bioavailability [6] | Papp at 3 h [7] |
| --- | --- | --- | --- | --- | --- | --- | --- | --- | --- |
| O=C(O)CC(Nc1cnc(OCCc2ccc3c(n2)NCCC3)cn1)c1cccc(Cl)c1 (racemic) | 12.6 µM | 5.01 µM | 5.3 | 4.9 | – | – | – | – | – |
| O=C(O)CC(Nc1ccc(OCCc2ccc3c(n2)NCCC3)cn1)c1cc(C2CC2)cc(C2CC2)c1 (racemic) | 0.316 µM | 0.126 µM | 7 | 6.9 | – | – | – | – | – |
| O=C(O)CC(Nc1ccc(OCCc2ccc3c(n2)NCCC3)nn1)c1ccc(Cl)cc1 (racemic) | 0.0251 µM | 0.002 µM | 8.5 | 7.5 | – | – | – | – | – |
| O=C(O)CC(Nc1ncc(OCCc2ccc3c(n2)NCCC3)cn1)c1ccc(Cl)cc1 (racemic) | 0.126 µM | 0.00126 µM | 9 | 7.2 | – | – | – | – | – |
| O=C(O)CC(Nc1cnc(OCCc2ccc3c(n2)NCCC3)nc1)c1cccc(Cl)c1 (racemic) | 0.631 µM | 0.0501 µM | 7.3 | 5.6 | – | – | – | – | – |
| O=C(O)CC(Nc1ccc(OCCc2ccc3c(n2)NCCC3)nn1)c1cccc(Cl)c1 (racemic) | 0.02 µM | 0.00316 µM | 8.5 | 7.6 | – | – | – | – | – |
| O=C(O)CC(Nc1ccc(OCCc2ccc3c(n2)NCCC3)cc1)c1cccc(F)c1 (racemic) | 0.1 µM | 0.002 µM | 8.8 | 6.4 | – | – | – | – | – |
| O=C(O)CC(Nc1cnc(OCCc2ccc3c(n2)NCCC3)nc1)c1ccc(Cl)cc1 (racemic) | 0.251 µM | 0.00794 µM | 8.2 | 6.1 | – | – | – | – | – |
| O=C(O)CC(Cc1ccc(OCCc2ccc3c(n2)NCCC3)cc1)c1ccccc1 (racemic) | 1.26 µM | 0.002 µM | 8.7 | 5.8 | – | – | – | – | – |
| O=C(O)CC(Nc1ccc(OCCc2ccc3c(n2)NCCC3)nc1)c1ccc(Cl)cc1 (racemic) | 1 µM | 0.0398 µM | 7.3 | 5.6 | – | – | – | – | – |
| O=C(O)CC(Nc1cnc(OCCc2ccc3c(n2)NCCC3)cn1)c1ccc(Cl)cc1 (racemic) | 19.5 µM | 12.6 µM | 4.9 | 4.5 | – | – | – | – | – |
| O=C(O)CC(Nc1ccc(OCCc2ccc3c(n2)NCCC3)cn1)c1ccc(CN2CCOCC2)cc1 (racemic) | 0.0316 µM | 0.00316 µM | 8.2 | 6.9 | – | – | – | – | – |
| O=C(O)CC(Nc1ccc(OCCc2ccc3c(n2)NCCC3)cn1)c1ccc(Oc2ccccc2)cc1 (racemic) | 0.0126 µM | 0.002 µM | 8.5 | 7.1 | – | – | – | – | – |

Now from value to molecule:

| IC50 (Integrin alpha-V/beta-6) | IC50 (Integrin alpha-V/beta-3) | pIC50 [1] | pIC50 [2] | clearance [3] | Vd [4] | half-life [5] | bioavailability [6] | Papp at 3 h [7] | Structure (SMILES) |
| --- | --- | --- | --- | --- | --- | --- | --- | --- | --- |
| 0.0501 µM | 0.00631 µM | 8.2 | 7.1 | – | – | – | – | – | O=C(O)CC(Nc1ccc(OCCc2ccc3c(n2)NCCC3)cn1)c1cccc(Cl)c1 (racemic) |
| 0.0398 µM | 0.00316 µM | 8.4 | 6.9 | – | – | – | – | – | O=C(O)CC(Nc1ccc(OCCc2ccc3c(n2)NCCC3)cn1)c1ccc(Cl)cc1 (racemic) |
| 0.0316 µM | 0.00501 µM | 8.4 | 7.2 | – | – | – | – | – | O=C(O)CC(Nc1ccc(OCCc2ccc3c(n2)NCCC3)cn1)c1cccc(Br)c1 (racemic) |
| 0.158 µM | 0.00501 µM | 8.3 | 6.6 | – | – | – | – | – | O=C(O)CC(Nc1ncc(OCCc2ccc3c(n2)NCCC3)cn1)c1cccc(Cl)c1 (racemic) |
| 0.0794 µM | 0.00794 µM | 8.1 | 6.7 | – | – | – | – | – | O=C(O)CC(Nc1ccc(OCCc2ccc3c(n2)NCCC3)cn1)c1ccc(C(F)(F)F)cc1 (racemic) |
| 0.0794 µM | 0.00251 µM | 8.4 | 6.8 | – | – | – | – | – | O=C(O)CC(Nc1ccc(OCCc2ccc3c(n2)NCCC3)cn1)c1cccc(F)c1 (racemic) |
| 0.794 µM | 0.158 µM | 7.9 | 5.7 | – | – | – | – | – | O=C(O)C[C@@H](Nc1ccc(OCCc2ccc3c(n2)NCCC3)nn1)c1cccc(Cl)c1 |
| 0.0158 µM | 0.00398 µM | 8.4 | 7.4 | 0.48 L/h/kg | 0.5 L/kg | 1.8 h | 98% | 80 nm/s | O=C(O)CC(Nc1ccc(OCCc2ccc3c(n2)NCCC3)cn1)c1cccc(C2CC2)c1 (racemic) |
| 0.0631 µM | 0.00398 µM | 8.5 | 7.2 | – | – | – | – | – | O=C(O)CC(Nc1ccc(OCCc2ccc3c(n2)NCCC3)cn1)c1cccc(CN2CCOCC2)c1 (racemic) |
| 0.00631 µM | 0.000794 µM | 8.9 | 8.1 | – | – | – | – | – | O=C(O)C[C@H](Nc1ccc(OCCc2ccc3c(n2)NCCC3)nn1)c1cccc(Cl)c1 |
| 0.398 µM | 0.0126 µM | 7.8 | 6 | – | – | – | – | – | O=C(O)CC(Nc1ccc(OCCc2ccc3c(n2)NCCC3)nc1)c1cccc(Cl)c1 (racemic) |
